# Shown are actives, neighbours in structure and some others; about 1.2% of the full set was active somewhere.
# PERK inh = blocks human PERK kinase; Q9NZJ5; CHO PERK-DD fusion, SEAP luminescence translation reporter; inhibition, % at 5.6 µM; actives 0.17% (n = 220,000);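 active means inhibition above the mean inhibition of all tested compounds plus 3 SD, set separately per screening campaign, cut at about 2.9% in these data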;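 further: PERK kinase domain activated by AP20187 dimerizer at 100 nM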
# Furin inh = human furin inhibition; P09958; purified furin, fluorogenic substrate cleavage; inhibition, % at 20 µM or 30 µM; actives 0.061% (n = 220,000); AID 463115; in the data active means inhibition above about 25%
# FXIIa inh = inhibitors of human coagulation factor XIIa; purified FXIIa, Boc-QGR-AMC fluorogenic substrate, 2 h; inhibition, % at 5 µM; actives 0.3% (n = 220,000); in the data active means inhibition above about 40%
# thrombin 1536 = inhibitors of human thrombin; alpha-thrombin, Boc-VPR-AMC fluorogenic substrate cleavage; inhibition, % at 5 µM; actives 0.26% (n = 220,000);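 active means inhibition at or above 40%; inactive means inhibition below 40%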
#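 signal = AMC fluorescence, 355/460 nm | material = human alpha-thrombin enzyme | control set = enzyme without compound as high, wells lacking enzyme as low | times = reaction at room temperature | read-out basis = percent inhibition scaled between no-compound controls and no-enzyme blanks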
# hK5 inh = blocks human kallikrein 5 protease activity | recombinant hK5, fluorogenic AMC substrate cleavage | actives 0.59% (n = 210,000) | inhibition, % at 5 µM | AID 873;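 active means inhibition of 40% or more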
# Target sequence (Q9Y337 67-293 limits assumed): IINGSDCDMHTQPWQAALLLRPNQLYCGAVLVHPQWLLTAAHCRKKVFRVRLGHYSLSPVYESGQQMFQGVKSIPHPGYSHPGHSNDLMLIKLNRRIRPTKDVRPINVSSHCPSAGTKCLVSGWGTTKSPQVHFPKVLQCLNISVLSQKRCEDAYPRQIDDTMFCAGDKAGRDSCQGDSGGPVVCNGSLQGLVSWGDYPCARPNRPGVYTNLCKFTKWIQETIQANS
# FXIa inh = factor XIa (human) inhibition; purified FXIa, Boc-Glu-Ala-Arg-AMC fluorogenic substrate; inhibition, % at 5 µM; actives 0.14% (n = 220,000);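 active means inhibition of at least 40%; inactive means inhibition below 40%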;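 further: fluorescence of freed AMC excited at 355 nm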
# Hits are given with their value; - = inactive; . = no result given.
SMILES,PERK inh,Furin inh,FXIIa inh,thrombin 1536,hK5 inh,FXIa inh
Cc1ccc(S(=O)(=O)n2nc(C)cc2C)cc1,-,-,-,-,43,-
COc1cc(OC)c(S(=O)(=O)NC(C)C)cc1C(=O)O,-,-,-,-,-,-
Cc1cc2cc(CN(Cc3ccc4c(c3)OCO4)C(=O)c3ccco3)c(=O)[nH]c2cc1C,-,-,-,-,54.5,-
CC(C)(C)c1ccc(Cn2nnc3c(=O)[nH]c(C4CCN(C(=O)Cc5cccs5)CC4)nc32)cc1,-,-,-,-,117.9,-
O=C(O)COCC(=O)NCc1csc2ccccc12,-,-,-,-,-,-
Cc1ccc(SCc2cc(=O)[nH]c(/N=C(\N)Nc3ccc(C)c(C)c3)n2)cc1,-,-,-,-,-,-
C=CCc1ccc2oc(C(=O)OCC)cc(=O)c2c1O,-,-,-,-,-,-
COC(=O)CSc1nnc(-c2sc3cc(OC)ccc3c2Cl)n1C,-,-,48,-,-,-
COc1ccc(OC)c(Cc2nnc(CCC(=O)NCc3ccc(C)s3)o2)c1,3.3,-,-,-,-,-
O=C1CC(Nc2ccccc2)C(=O)N1c1ccc(N2CCOCC2)cc1 (stereo not given),-,-,-,-,44.8,-
O=c1[nH][nH]c2cc(=O)n(-c3ccc(Cl)cc3)nc12,-,-,-,-,-,-
CCOC(=O)C1CCCN(C(=O)c2ccc(Cl)c(S(=O)(=O)N3CCCCC3)c2)C1 (stereo not given),-,-,-,-,-,-
N#Cc1c(N)nc2c3c(sc(=N)c2c1N)NC(=O)CC3c1ccccc1 (stereo not given),-,-,-,-,-,-
CCn1c(SCC(=O)c2ccccc2)nnc1-c1cnccn1,-,-,-,-,42.8,-
CC(=O)N1CCc2c(sc(NC(=O)C3CC3)c2-c2nc3ccccc3s2)C1,-,-,51,-,-,-
Cc1ccccc1NC(=S)NCc1ccco1,-,-,-,-,-,-
CC1CC(=O)Nc2ccccc2N1C(=O)Nc1ccc(F)cc1 (stereo not given),-,-,-,-,55,-
CC(=O)n1nc(-c2ccccc2)nc1NCc1ccc(F)cc1,-,-,-,98,-,-
CC(C)CC(=O)Nc1ccc(F)c(Cl)c1,-,-,-,-,-,-
C=CCSc1nc(C)cc2c1C(=O)OC2,-,-,-,-,-,-
Cc1ccc(N(C)C(=O)N2CCN(c3ccccn3)CC2)cc1,-,-,-,-,-,-
Cn1c(SCC(=O)N2CCCC2)nc2cccnc21,-,-,-,-,-,-
O=C(NNc1cc(Cl)ccc1Cl)c1c(F)cccc1Cl,-,-,42.3,-,-,-
Cc1cc2[nH]cnc2c([N+](=O)[O-])c1C,-,-,-,-,-,-
O=C(COC(=O)c1ccc(CO)cc1)Nc1ccc(OC(F)F)cc1,-,-,-,-,-,-
SMILES,PERK inh,Furin inh,FXIIa inh,thrombin 1536,hK5 inh,FXIa inh
CCCCC(=O)Nc1nc2c(OC)cc([N+](=O)[O-])cc2s1,-,-,.,-,-,-
O=C(CSCc1ccccc1Cl)NCCSc1ccccn1,-,-,-,-,-,-
Cc1c(C(=O)/C=C/N(C)C)nnn1-c1ccc(Cl)cc1C#N,-,-,-,-,-,-
CCOC(=O)c1cn(Cc2ccccc2)nn1,-,-,50,-,-,-
Cc1cc(=O)[nH]c(SCC(=O)NC2CCCc3ccccc32)n1 (stereo not given),-,-,-,-,-,-
COc1ccc(NS(=O)(=O)c2ccc(OCC(=O)N3CCOCC3)cc2)cc1,-,-,-,-,-,-
COC(=O)c1cccc(NC(=O)Nc2ccc(Cl)cc2Cl)c1,-,-,-,-,42,-
Cc1nn(CCCC(=O)Nc2cccnc2Cl)c(C)c1[N+](=O)[O-],-,-,-,-,-,-
NS(=O)(=O)c1ccc(CCNC(=O)COC(=O)C2CCCN2C(=O)c2cccs2)cc1 (stereo not given),3.3,-,-,-,-,-
CCOC(=O)c1cn(CC(=O)Nc2ccccc2C(=O)OCC)nn1,-,-,-,-,-,-
CC(=O)c1cccc(NC(=O)c2ccc(N(Cc3ccccc3)S(C)(=O)=O)cc2)c1,-,-,-,-,-,-
CCC(=O)NCCc1cc2ccc(C)cc2[nH]c1=O,3.3,-,-,-,-,-
NC(=O)c1ccc(NC(=O)COC(=O)/C=C/c2ccc3c(c2)OCO3)cc1,-,-,-,-,57,-
COc1cccc(NC(=O)Nc2cccnc2)c1,-,-,40.5,-,70.9,-
Cc1ccc(CN(C)CC(=O)Nc2ccc3c(c2)CCC3)cc1,-,-,-,-,47,-
CC(C)N(Cc1ccccc1)C(=S)NC1CCCCC1,-,-,102,-,-,42
O=C(CCCn1c(=S)[nH]c2cc3c(cc2c1=O)OCO3)N1CCN(c2ccccc2)CC1,-,-,-,-,129.6,-
Cc1ccc(Cc2cnc(NC(=O)c3cccs3)s2)cc1,-,-,-,-,-,-
O=C(NCc1ccco1)C(c1ccc(F)cc1)N(C(=O)Cc1cccs1)c1cccnc1 (stereo not given),-,-,-,-,-,-
Cc1cc(C(=O)Nc2ccc(OCc3ccccc3)cc2)c(C)o1,-,-,-,-,-,-
Nc1nc(SCC(=O)NC2CCCC2)[nH]c(=O)c1NC(=O)c1cccs1,-,-,-,-,-,-
COP(=O)(CC(=O)c1ccccc1)CC(=O)c1ccccc1,-,-,-,-,-,-
O=C(CSc1nnc(Cn2nnc(-c3ccccc3)n2)n1-c1ccccc1)Nc1ccc(F)cc1,-,-,-,69,85,-
CC(=O)c1ccc(S(=O)(=O)N2CCN(C(C)=O)CC2)cc1,-,-,-,-,-,-
COc1cc(S(=O)(=O)N2CCOCC2)ccc1NC(=O)COC(=O)c1ccccn1,-,-,-,69.9,-,-
SMILES,PERK inh,Furin inh,FXIIa inh,thrombin 1536,hK5 inh,FXIa inh
Cn1nccc1C(=O)c1ccc(Cl)cc1,3.1,-,-,-,-,-
Cc1noc(C)c1S(=O)(=O)N1CCC(C(=O)NCCC2=CCCCC2)CC1,-,-,-,-,-,-
O=C(Nc1nc(-c2cccs2)cs1)c1ccco1,-,-,-,61.8,-,-
CCCCCC(=O)N(CN1C(=O)CCC1=O)c1ccccc1,-,31.5,-,-,-,-
O=Cc1ccc(-c2ccc(Cl)cc2Cl)[nH]1,4.2,-,-,-,.,-
CCOc1ccccc1NC(=S)NCc1ccco1,-,-,-,-,45,-

# Screening results from PubChem.
